Data set [1] can be described thus: Statistical significance, p values as compared to positive control by students t-test. It is filed as ADME. A digest of the protocol: (§1)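 Same arachidonic acid ear-edema model: 2 mg total topical dose in acetone, given 60 min before arachidonic acid, with 8 animals per group. Edema is measured by ear plug weight 1 h after arachidonic acid. p values come from Student's t-test against the concurrent arachidonic acid positive control. Thresholds are given as + (≤0.05) and so on.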

The nature of data set [2]: Partition coefficient (logP). Particulars: octanol/water. It is filed as physicochemical. A digest of the protocol: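 Lipophilicity (log P) measured by 1-octanol-coated reversed-phase HPLC. The mobile phase is pH 7.4 PBS saturated with 1-octanol, run on RP-18 or C-18 packing. A second system is linked to the first through overlapping series. For the most lipophilic analogues that could not be detected, log P is calculated from Free-Wilson-derived substituent constants assuming additivity.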

Data set [3] deals with Mus musculus. Put plainly: Compound was tested for inhibition of arachidonic acid induced mouse ear edema at 2 mg of dose. It is filed as functional. A digest of the protocol: (§2)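 Mouse ear edema induced by arachidonic acid (dissolved in acetone at 100 mg/mL). Test agent is applied topically in acetone, 2 mg/0.02 mL per total dose, 60 min before arachidonic acid. Ear edema is read 1 h later as the weight gain of an 8-mm-diameter ear plug. It is compared with acetone-only and arachidonic acid-only controls run in the same experiment. n = 8 per group; percent inhibition is reported as mean.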

The nature of data set [4]: Statistical significance, p values as compared to positive control by students t-test; I=Insoluble. It is filed as ADME. A digest of the protocol: as §1
Data set [5] has as its system Mus musculus. Briefly: Compound was tested for inhibition of arachidonic acid induced mouse ear edema at 2 mg of dose; I=Insoluble. It is filed as functional, organism-based. A digest of the protocol:
as §2

Data set [6] can be described thus: Statistical significance, p values as compared to positive control by students t-test; NS=Not significant. It is filed as ADME. A digest of the protocol:
as §1

`COc1c(OC)c(OC(C)=O)c2cc(Cl)ccc2c1OC(C)=O` [LONAPALENE]: the Significance entry in data set [1] is listed as “<= 0.001”. For the same compound, the lipophilicity (logP) in data set [2] is 3.26. The Inhibition in the data set on Mus musculus [3] turned out to be 54%.
On to `CC(=O)Oc1c(Oc2ccccc2)c(Oc2ccccc2)c(OC(C)=O)c2ccccc12`, for which, in data set [4], the Significance result is given as “Insoluble”. For the same compound, the logP in data set [2] came out at 4.8. Also, the inhibition entry in the data set with Mus musculus [5] is “Insoluble”.
As to `CC(C)(C)C(=O)Oc1c(Oc2ccccc2)c(Oc2ccccc2)c(OC(=O)C(C)(C)C)c2cc(Cl)ccc12`, the logP in data set [2] worked out at 8.7. In the data set with Mus musculus [5], the inhibition entry is “Insoluble”.
In the case of `CCC(=O)Oc1c(Oc2ccccc2)c(Oc2ccccc2)c(OC(=O)CC)c2ccccc12`, the Significance result in data set [4] is given as “Insoluble”. Further, the logP in data set [2] stood at 5.8. In addition, the inhibition result in the data set with Mus musculus [5] is “Insoluble”.
With `COc1c(OC)c(OC(=O)C(C)(C)C)c2c(Cl)cccc2c1OC(=O)C(C)(C)C`, the lipophilicity (logP) in data set [2] is 6.1. In data set [6], the Significance entry is “Not Active”. The Inhibition in the data set with Mus musculus [3] came to 6%.
Compound `CCCC(=O)Oc1c(OC)c(OC)c(OC(=O)CCC)c2cc(C)c(C)cc12` had a logP in data set [2] of 5.4. Further, the Significance entry in data set [6] is reported as “Not Active”. The compound also returned an Inhibition in the data set on Mus musculus [3] of 14%.
In data set [2], `COc1c(OC)c(OC(=O)C(C)(C)C)c2ccccc2c1OC(=O)C(C)(C)C` gave a lipophilicity (logP) of 5.69. Further, the Significance entry in data set [6] was “Not Active”. For the same compound, the Inhibition with Mus musculus [3] worked out at 0%.
`COc1c(OC)c(OC(C)=O)c2cc(C#N)ccc2c1OC(C)=O` displayed a lipophilicity (logP) in data set [2] of 2.28. In addition, the Significance result in data set [6] is “Not Active”. Besides, in the data set on Mus musculus [3], the Inhibition stood at 7%.
Regarding `CC(C)(C)C(=O)Oc1c(Oc2ccccc2)c(Oc2ccccc2)c(OC(=O)C(C)(C)C)c2ccccc12`, the Significance entry in data set [4] was “Insoluble”. The compound also had a log partition coefficient (logP) in data set [2] of 7.8. Also, the inhibition result with Mus musculus [5] is listed as “Insoluble”.
As for `COc1c(OC)c(OC(C)=O)c2c(Cl)cccc2c1OC(C)=O`, in data set [2], the logP stood at 3.16. Moreover, the Significance entry in data set [6] is recorded as “Not Active”. Also, the Inhibition with Mus musculus [3] was found to be 11%.
Consider `CC(=O)Oc1c(Oc2ccccc2)c(Oc2ccccc2)c(OC(C)=O)c2cc(Cl)ccc12`, for which, in data set [2], the logP was 5.6. In addition, in data set [6], the Significance entry was “Not Active”. The Inhibition with Mus musculus [3] came out at 5%.
In turn, `COc1ccc2c(OC(=O)C(C)(C)C)c(OC)c(OC)c(OC(=O)C(C)(C)C)c2c1` gave a logP in data set [2] of 5.4. For the same compound, the Significance entry in data set [6] is recorded as “Not Active”. Further, the Inhibition with Mus musculus [3] was 3%.
Regarding `O=C(Oc1c(Oc2ccccc2)c(Oc2ccccc2)c(OC(=O)c2ccccc2)c2ccccc12)c1ccccc1`, in data set [4], the Significance result was “Insoluble”. The logP in data set [2] came out at 7.9. Further, the inhibition entry with Mus musculus [5] is given as “Insoluble”.
Compound `COc1c(OC)c(OC(=O)C(C)(C)C)c2cc(Cl)ccc2c1OC(=O)C(C)(C)C` came in with a logP in data set [2] of 6.6. In addition, the Significance result in data set [6] is reported as “Not Active”. In the data set with Mus musculus [3], the Inhibition was found to be 11%.

As usually defined, the logP is the decadic logarithm of the partition coefficient of the neutral form, usually between octanol and water. What is called Inhibition is the change of the read-out against control, counted positive when it falls. The low end stands for a weak effect, the high end for a strong effect.
